According to publication PMC6661244 (Investigative Radiology, 2019):
Entries after “also recorded” stand apart in the source; their conditions may differ.

Key:
[1] = assay type: physicochemical; details: 2.5 mM GBCA and ZnCl2, phosphate buffer pH 7, 335 mM, 37°C, 0.47 T, up to 5 days
Osmolality = assay type: physicochemical; details: 0.5-M solution; Guerbet measurements
In short: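 Vapour-pressure osmometry on a 0.5 M solution, triplicate readings. The osmometer was calibrated before each use with 100, 290 and 1000 mOsm/kg H2O standards.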

Viscosity = assay type: physicochemical; details: 0.5 M
In short: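 Cone-and-plate rotational rheometry (60 mm, 2° cone) on a 0.5 M solution at 37°C. Shear rate was recorded at applied stresses of 1–5 Pa, and viscosity was taken from the slope of stress versus shear rate.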

[2] = Nuclear magnetic relaxation dispersion; assay type: physicochemical
[3] = Metabolism: HPLC analysis of plasma and urine samples; assay type: in vivo; details: Beagle dogs, 0.2 mmol Gd/kg IV
In short: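 Urine and plasma from Beagle dogs given a 153Gd-labelled test compound (0.2 mmol Gd/kg IV) were analysed by radio-HPLC. Separation used a C18 column at 4°C, with detection by a flow scintillation analyser.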

[4] = tested on: hepatic colorectal metastases; details: rats, 0.1 mmol Gd/kg intravenously, 9.4 T, compared with gadobutrol; cited from earlier work

| SMILES | r1(t)/r1(t0) ratio over time in the presence of Zn^2+ and phosphate [1] | Osmolality at 37°C at marketed concentration (Osmolality) | Viscosity at 37°C (Viscosity) | Relaxivity r1 at 37°C ([2]; 3 T, in human serum, extrapolated from NMRD profiles) | r1 relaxivity (NMRD profile) ([2]; 300 MHz, ie, 7 T field, water, 37°C) | Metabolites in plasma and urine samples (HPLC) [3] | Lesion enhancement [4] |
| --- | --- | --- | --- | --- | --- | --- | --- |
| CNC[C@H](O)[C@@H](O)[C@H](O)[C@H](O)CO.O=C([O-])CN1CCN(CC(=O)[O-])CCN(CC(=O)O)CCN(CC(=O)[O-])CC1.[Gd+3] [Gadoterate (Meglumine Salt), reference compound] | remained constant | – | – | – | – | – | – |
| O=C(CCC(C(=O)[O-])N1CCN(C(CCC(=O)NCC(O)CO)C(=O)[O-])Cc2cccc(n2)CN(C(CCC(=O)NCC(O)CO)C(=O)[O-])CC1)NCC(O)CO.[Gd+3] (centres unmarked) [Gadopiclenol, gadolinium chelate of 2,2′,2″-(3,6,9-triaza-1(2,6)-pyridinacyclodecaphane-3,6,9-triyl)tris(5-((2,3-dihydroxypropyl)amino)-5-oxopentanoic acid)] | remained constant | 843 mOsm/kg H2O | 7.6 mPa·s | 11.6 mM⁻¹ s⁻¹ | 10.68 mM⁻¹ s⁻¹ | No metabolites were found; also recorded: only unchanged gadopiclenol | significantly better lesions enhancement |
